Experimental data as given in PubChem BioAssay AID504382 (The Scripps Research Institute Molecular Screening Center, 2011).
Hit rate of the full screen: of about 2,500 compounds, about 460 (18%) were called active. The list is a sample of the results. Unmarked numbers belong to inactive results.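 Rule for the calls: active = mean activation above a cutoff of low control average plus 3 SD from the earlier screen (cut at about 12% in these data); inactive = the rest.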

Experiment: compound fluorescence interference without thin filaments, confirmation, artefact control for cardiac RTF calcium sensitizer project, biochemical (AID 504382)
Details: IANBD fluorescence interference counterscreen, buffer, EC20 Ca2+; at 7.2 µM; stronger effect = higher value; scaled: EC20 calcium 0, EC100 calcium 100
Outline: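 Medium: MOPS/KCl/MgCl2/EGTA/NTA/DTT buffer, pH 7.2 | Reagent: EC20 calcium, 0.472 mM | Compound dosing: 7.2 µM single dose | Times: 15 min compound exposure at 25 °C | Signal: Fluorescence, 480/540 nm | Measure: Interference relative to controls | Repeats: Triplicate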
For CC(=O)n1cc(CO)c2ccccc21, the fluorescence artifact activation was 95.5% (active).
With Cc1cccc(C)c1OCC(C)N (stereo unspecified) the fluorescence artifact activation was 4.83%.
With COc1ccc(-c2nn(-c3ccccc3)cc2/C=N/NC(N)=S)cc1OC the fluorescence artifact activation was 8.19%.
CC(=O)Nc1ccc(S(=O)(=O)N2CCN3CCCC3C2)cc1 (stereo unspecified) gave a fluorescence artifact activation of -0.04%.
With CCCc1cc(=O)oc2c3c(cc(OCC(=O)N[C@@H](CSC)C(=O)O)c12)OC(C)(C)CC3 the fluorescence artifact activation was 14.3% (active).
For Cc1ccc(NC(=O)COc2ccc(/C=N/NC(=O)CSCc3ccccc3)cc2)cc1, the fluorescence artifact activation was 12.9% (active).
Compound COc1cc(/C=C2\CC/C(=C\c3ccc(OCCO)c(OC)c3)C2=O)ccc1OCCO has a fluorescence artifact activation of 0.12%.
In the case of COc1cc(/C=C(\C#N)c2nc3ccccc3s2)ccc1OCC(=O)Nc1ccccc1, the fluorescence artifact activation is reported as 36.6% (active).
Work on CCOc1ccc(-n2c(SCC(=O)Nc3ccc(OC)cc3OC)nc3c(c2=O)SCC3)cc1 yielded a fluorescence artifact activation of 0.76%.
Work on CCOC(=O)/C(=C\c1ccc(N2CCC(c3ccccc3)=N2)cc1)C(C)=O yielded a fluorescence artifact activation of -0.05%.
Work on CCC(=O)N1CCN(c2nc(C)nc3sc(C)c(C)c23)CC1 yielded a fluorescence artifact activation of 0.08%.
Cn1c(CN2CCCC2)nc2cc(NC(=O)COc3ccc([N+](=O)[O-])cc3)ccc21 gave a fluorescence artifact activation of 0.82%.
With Cc1ccc(Cl)c(NC(=O)CN(C)CC(=O)Nc2ccc(F)c(F)c2F)c1Cl the fluorescence artifact activation was 0.02%.
For N#Cc1cc(C(=O)c2ccccc2O)cn(-c2nccs2)c1=O, the fluorescence artifact activation was 12.1% (active).
For CC(C)CC[C@@H](O)[C@](C)(O)C1CC[C@@]2(O)C3=CC(=O)[C@@H]4C[C@@H](O)[C@@H](O)C[C@]4(C)C3CC[C@]12C (stereo partly specified), the fluorescence artifact activation was 79.3% (active).
O=C(N1CCOCC1)N1CCC(n2nnc3ccccc32)CC1 showed a fluorescence artifact activation of 0.06%.
Work on CCN(CC)C(=O)Cn1c(C)c(/C=C/c2cc[n+](C)cc2)c2ccccc21 yielded a fluorescence artifact activation of 0.06%.
With Fc1ccc(CNCc2ccc(Br)cc2)cc1 the fluorescence artifact activation was 0.02%.
For Cn1cccc1/C=C1\SC(=S)N(NC(=O)c2ccccc2)C1=O, the fluorescence artifact activation was 18.2% (active).
In the case of COCc1cc(=O)[nH]c2cc(NC(=O)C(C)(C)CCl)c(C)cc12, the fluorescence artifact activation is reported as -0.05%.
In the case of CC[n+]1c(/C=C/C=C/N(C(C)=O)c2ccccc2)sc2ccccc21, the fluorescence artifact activation is reported as 49.8% (active).
N#C/C(=C\c1ccc(N2CCOCC2)o1)C(=O)NC1CCCCC1 gave a fluorescence artifact activation of 10.5%.
Work on Cn1nnnc1SCCOc1ccc(C#N)cc1 yielded a fluorescence artifact activation of -0.03%.
For CC(Oc1ccc(S(=O)(=O)N2CCCC2)cc1[N+](=O)[O-])C(=O)N(C)c1ccccc1 (stereo unspecified), the fluorescence artifact activation was 0.2%.
Cc1ccc(N2C3=C(C(=O)CC(C)(C)C3)C(c3cn(C)nc3C)C3=C2CC(C)(C)CC3=O)cc1 showed a fluorescence artifact activation of 8.85%.
For Cc1cc(NC(=O)COC(=O)C(Cc2ccccc2)NC(=O)c2ccco2)no1 (stereo unspecified), the fluorescence artifact activation was 9.69%.
CCOC(=O)Cc1csc(CC(N)=O)n1 showed a fluorescence artifact activation of 2.47%.
COCCn1c(=NC(=O)/C=C/c2ccccc2)sc2cc(NC(C)=O)ccc21 gave a fluorescence artifact activation of 3.82%.
COC(=O)c1ccc(S(=O)(=O)N2CCC(O)CC2)n1C gave a fluorescence artifact activation of 4.73%.
Cc1ccc(/C=C/C(=O)N2CCN(S(=O)(=O)c3ccc(C)c(C)c3)CC2)o1 showed a fluorescence artifact activation of 2.09%.
Cc1ccc(S(=O)(=O)c2cccc(S(=O)(=O)N3CCOCC3)c2)cc1S(=O)(=O)N1CCOCC1 showed a fluorescence artifact activation of 6.87%.
In the case of CC(=O)/C(C=Nc1noc(C)c1Br)=C(\C)O, the fluorescence artifact activation is reported as 11.4%.
Compound CCOc1nc(OCC)c2[nH]c(C(=O)O)c(Br)c2n1 has a fluorescence artifact activation of 0.34%.
Compound CCCN1C(=O)/C(=C/c2ccc(N3CCCC3)c(C)c2)NC1=S has a fluorescence artifact activation of 0.06%.
In the case of CCOC(=O)N1CCC(Nc2nc3ccccc3nc2NS(=O)(=O)c2ccc(Cl)cc2)CC1, the fluorescence artifact activation is reported as -0.02%.
With COC(=O)C1=C(CSc2nc3c(cc2C#N)CN(C)CC3)OC(N)=C(C#N)C1c1ccc(F)cc1 (stereo unspecified) the fluorescence artifact activation was -0.02%.
For O=C(Cn1cnc2ccccc2c1=O)c1ccc(Br)cc1, the fluorescence artifact activation was 102% (active).
CCOc1ccccc1C1C(C#N)=C(N)SC(N)=C1C#N showed a fluorescence artifact activation of 0.08%.
With COc1ccccc1NC(=O)COC(=O)c1cnc(C)cn1 the fluorescence artifact activation was 14.7% (active).
Work on CCN(CC)c1ccc(/C=N/OCC(=O)Nc2cccc(C)c2)cc1 yielded a fluorescence artifact activation of 0.61%.
COc1ccc2nc3ccccc3nc2c1NC(=O)c1ccc(Cl)cc1Cl gave a fluorescence artifact activation of 0.06%.
N=c1n(Cc2ccccc2)c2ccccc2n1CC(O)c1ccco1 (stereo unspecified) gave a fluorescence artifact activation of 7.18%.
For O=C(COC(=O)/C=C/c1ccc(Cl)cc1)NCCN1C(=O)CSC1=O, the fluorescence artifact activation was -0.09%.
For Cc1ccccc1C(=O)c1cccn1CC(=O)NCCCN1CC(C)CC(C)C1 (stereo unspecified), the fluorescence artifact activation was 0.1%.
With CS/C(=N\S(=O)(=O)c1cccs1)Nc1cccc(Cl)c1C the fluorescence artifact activation was 16.4% (active).
Compound C[n+]1ccc(/C=C/c2c[nH]c3ccc(F)cc23)cc1 has a fluorescence artifact activation of 0.16%.
In the case of CC(C(=O)O)N1C(=O)/C(=C/c2cccn2C)SC1=S (stereo unspecified), the fluorescence artifact activation is reported as 6.16%.
O=C(NCc1csc2ccccc12)Nc1cc(Cl)cc(Cl)c1 showed a fluorescence artifact activation of 0.06%.
For CCOC(=O)C(=O)Nc1nnc(COc2ccccc2)s1, the fluorescence artifact activation was -0.01%.
For Cc1cc(C)n2nc(C(=O)N3CCCC(Nc4ccc(C(C)C)cc4)C3)cc2n1 (stereo unspecified), the fluorescence artifact activation was 2.67%.
Compound C/C(=N/Nc1ccnc2cc(Cl)ccc12)c1ccc(N)cc1 has a fluorescence artifact activation of 2.55%.
Work on O=c1[nH]c2ccccc2nc1/C=C(\O)c1cccs1 yielded a fluorescence artifact activation of 1.76%.
Compound COc1ccccc1N1CCN(C(=O)c2cn(-c3ccccc3)nc2-c2cccnc2)CC1 has a fluorescence artifact activation of 0.33%.
Work on CCN(CC)CC(C(=O)N(CC)CC)P(=O)(c1ccccc1)c1ccccc1 (stereo unspecified) yielded a fluorescence artifact activation of 1.03%.
CCn1c(O)c(/C=N/N=C/c2ccc(OC)cc2)c2cc(C3=NNC(=O)CC3)ccc21 showed a fluorescence artifact activation of 5.84%.
In the case of CCOc1cc2c(cc1/C=C/c1noc(C)c1[N+](=O)[O-])OC(C)C2 (stereo unspecified), the fluorescence artifact activation is reported as 145% (active).
